# PGC1a acetyl up: compounds raising PGC1a acetylation signal, primary screen, PGC1a modulator project, cell-based, U2OS, AlphaScreen, signal-increasing mode | overnight | actives 0.21% (n = 350,000) | activation, % at 15.6 µM;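 active = every replicate reaching activation of at least 50%, whatever the mean replicate activation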;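 note: hits raise the AlphaScreen acetylation signal above neutral controls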
#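 detection = AlphaScreen lysate read | assay system = U2OS cells expressing flag-PGC1a plus GCN5 | input = 7000 cells/well | dosing = one concentration | times = compound overnight at 37 °C, each detection step 1 h RT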
# The depositor's hits bear a star. Not all results are given here.
SMILES,PGC1a acetyl up
CCN(CC)CC#CCOC(c1ccccc1)c1ccccc1,-44.0
COc1ccc(CCNC(=O)c2ccc(Cl)cc2)cc1,81.1*
O=C(O)c1cccn1Cc1ccccc1F,-54.0
C/C=C/c1ccc2c(c1)O[C@H](CN(C)C(=O)C1CC1)[C@H](C)CN([C@@H](C)CO)S2(=O)=O,-47.0
C/C(=N\N1CCN(c2ccccc2)CC1)c1ccccc1O,-40.2
Cc1ccc(CN(C(=O)Cn2nnc3ccccc32)C(C(=O)NCc2ccco2)c2cccs2)cc1 (stereo not drawn),-45.6
O=C(C[C@@H]1CC[C@@H](NC(=O)C2CCC2)[C@H](CO)O1)NCC1CC1,-56.2
CCCOc1ccccc1C1C(C(=O)OC)=CN(C(C)C)C=C1C(=O)OC,-92.1
COc1ccc(S(=O)(=O)N(C)C[C@H]2Oc3c(NS(=O)(=O)c4ccc(C)cc4)cccc3C(=O)N([C@H](C)CO)C[C@H]2C)cc1,-40.5
C[C@H](CO)N1C[C@H](C)[C@@H](CN(C)Cc2cccnc2)Oc2cc(C#CC3CCCCC3)ccc2S1(=O)=O,-49.4
CCCn1c(=O)c2ccccc2n2c(SCc3c(C(=O)OCC)oc4ccccc34)nnc12,-41.8
COCC(=O)N1CC(=O)N2[C@@H](CO)[C@H](c3ccc(-c4ccncc4)cc3)[C@@H]2C1,-102.2
CCOC(=O)C1=C(C)N=C2SC(C(=O)OC)=CC(=O)N2C1c1cccc(OC)c1 (stereo not drawn),-51.5
NC(=O)C1CCCCc2c1[nH]c1ccc(Cl)cc21 (stereo not drawn),663.8*
O=C(Nc1ccc2c(c1)C(=O)N(c1ccccc1)C2=O)c1cccs1,-52.7
Cc1cccc(CS(=O)(=O)c2nnc([C@H](Cc3ccccc3)NC(=O)OC(C)(C)C)o2)c1,-59.8
O=Nc1c2nc3ccccc3n(O)c-2c2ccccc12,61.0*
COc1ccc(CCN2C(=O)CC(C(C)c3ccccc3)C2=O)cc1OC (stereo not drawn),-45.4
Cc1ccc(C)c(NC(=O)c2nnn(Cc3ccccc3)c2N)c1,-46.8
O=S(=O)(Nc1ccccn1)c1ccc(-n2cccn2)cc1,-46.0
CC(C)C#Cc1cnc2c(c1)C(=O)N([C@H](C)CO)C[C@H](C)[C@H](CN(C)C(=O)c1ccccn1)O2,-44.8
N=c1n(Cc2ccccc2)c2ccccc2n1CC(O)COc1ccc(Cl)cc1Cl (stereo not drawn),-44.3
O=C1C=C(c2c(O)ccc3ccccc23)c2ccccc2C1=O,-54.1
O=C(c1cccc([N+](=O)[O-])c1)N1CCc2ccccc21,-43.6
CCOCCn1c(N2CCN(c3ccccc3)CC2)nc2c1c(=O)n(C)c(=O)n2C,53.8*
SMILES,PGC1a acetyl up
CCN(C[C@@H]1N[C@@H](CO)[C@H]1c1ccc(-c2ccc(F)cc2)cc1)C(=O)CN(C)C,59.4*
c1ccc(-c2cc(-c3ccccc3)n3ncnc3n2)cc1,-44.8
O=C(N/N=C/C(Br)=C/c1ccccc1)c1n[nH]c2c1CCC2,72.4*
Cc1ccccc1-c1ccc2c(c1)O[C@H](CN(C)Cc1ccncc1)[C@@H](C)CN([C@@H](C)CO)S2(=O)=O,57.3*
C[C@H](CO)N1C[C@H](C)[C@H](CN(C)C(=O)NC2CCCCC2)Oc2cc(C#Cc3ccc(F)cc3)ccc2S1(=O)=O,-55.0
CC1CCN(S(=O)(=O)c2ccc(Oc3ccc([N+](=O)[O-])cc3)cc2)CC1,-53.9
COc1ccc(S(=O)(=O)N(C)C[C@@H]2Oc3cc(C#CC4CC4)ccc3S(=O)(=O)N([C@H](C)CO)C[C@@H]2C)cc1,56.4*
CN(CC(=O)Nc1ccc(F)c(F)c1)S(=O)(=O)c1cccc2nsnc12,62.6*
c1ccc(N2CCN(C3CC4CCC3C4)CC2)cc1 (stereo not drawn),-52.7
CC(=O)c1cccc(-c2ccnc3c2CC(C(=O)NCC2CC2)O3)c1 (stereo not drawn),57.7*
O=C(Nc1cccc(OC(F)(F)F)c1)c1ccc(-c2cccnc2)c2ccoc12,58.7*
COc1cccc(NC(=O)c2ccccc2-c2ccccc2C(=O)O)c1,-81.3
O=C(COc1ccc(Br)cc1)NCCNC(=O)c1cccnc1,-44.9
N#Cc1sc2nccc(Nc3ccccc3)c2c1N,-42.9
O=C(Nc1cccc(C(F)(F)F)c1)c1sc(Cl)nc1C(F)(F)F,120.6*
O=C(Nc1cccc(F)c1)C1CCN(S(=O)(=O)c2cccc3nonc23)CC1,-57.1
CC(=O)Nc1ccc(NC(=O)CN(c2cccc([N+](=O)[O-])c2)S(C)(=O)=O)cc1,455.0*
COc1cc2nc(SCc3c(C)noc3C)n(CCC3=CCCCC3)c(=O)c2cc1OC,-48.0
CC1=CC(=O)C=C(C)C1=NOS(=O)(=O)c1ccccc1,60.8*
COc1cc(CN2C[C@@H]3N[C@H](C2)C3c2ccc(-c3ccccc3C)cc2)cc(OC)c1 (stereo partly drawn),-104.6
On1onc2c3cc(-c4ccccc4)nc3ccc21,620.5*
CCOc1ccc(NC(=O)CN2CCC(n3cnc4cc(F)ccc43)CC2)cc1,67.3*
O=C(C(Br)=Cc1ccccc1)c1ccccc1,159.7*
O=C(N/N=C/C(Br)=C/c1ccccc1)c1cc(-c2ccco2)[nH]n1,142.7*
CN(c1cccc(NS(=O)(=O)c2cccs2)c1)S(C)(=O)=O,-50.7
SMILES,PGC1a acetyl up
CC(C)(C)C(=O)/C(=C\c1cccc([N+](=O)[O-])c1)n1cncn1,-96.0
Cc1ccc(C)c(S(=O)(=O)N(C(=O)c2ccncc2)c2ccc(OC(=O)c3ccncc3)cc2)c1,-44.1
CCOC(=O)N1CCN(C(=O)c2cc(S(=O)(=O)N3CCCC3)cn2C)CC1,73.7*
O=C(CCl)N=c1sccn1Cc1ccccc1Cl,-52.3
C[C@@H]1CN([C@@H](C)CO)C(=O)c2cc(NC(=O)c3ccncc3)ccc2O[C@@H](C)CCCCO[C@@H]1CN(C)Cc1ccncc1,-46.2
O=C(CS(=O)CC(=O)Nc1cccc2c1CCCC2)Nc1ccc(F)cc1 (stereo not drawn),65.9*
Cc1noc(C)c1CSc1nnc(-c2cccnc2)n1C1CCCCC1C (stereo not drawn),-49.1
Cc1ccc(-c2cnc3c(c2)C(=O)N([C@H](C)CO)C[C@H](C)[C@@H](CN(C)C)O3)cc1,-49.8
CCOC(=O)C1=C(CS(=O)(=O)c2ccccc2)NC(=O)NC1c1ccc(O)c(OC)c1 (stereo not drawn),-52.4
COC(=O)c1ccc(Cl)c(NC(C)=O)c1,-47.5

# Compound activity: PubChem, Broad Institute
